Measured values as given in paper PMC4800303 (British Journal of Cancer, 2016).
≈ marks a conversion by molar mass, not a printed value.

Columns and labels:
[1] = Pharmacokinetics in xenograft tumour-bearing mice; type: in vivo; settings: vemurafenib and abemaciclib coadministered; data not shown
[2] = system: phospho-(ser780)-Rb (pRb); type: in vivo, mice; settings: Mus musculus, COLO 205, read-out: IC50,Abemaciclib
How it was run: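 Semimechanistic PK/PD model with four sequential transit compartments (early G1, late G1, S, G2/M). pRb, TopoIIα and pHH3 represent late G1, S and G2/M phase density. Model refitted to colo-205 xenograft biomarker data, including Total Rb after single or daily oral 50 mg kg⁻¹ abemaciclib. Population approach for longitudinal data. IC50 is an estimated model parameter.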

[3] = system: Total Rb; assay: Abemaciclib-mediated inhibition of Total Rb in xenograft tumours; type: in vivo, mice; settings: 50 mg kg^−1 every day
How it was run: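 Colo-205 xenograft mice given abemaciclib 50 mg kg⁻¹ orally once daily for 56 days; tumour collected at 28 and 56 days, n=5 per time point. Tumour lysates assayed for Total Rb alongside pRb, TopoIIα and pHH3. Data were added to a refit of the cell-cycle PK/PD model.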

[4] = system: BRAF-mutated (V600E/K) metastatic melanoma; settings: pivotal phase III registration trial; ref Chapman et al., 2011; cited from earlier work
[5] = system: pRb; assay: Biomarker model: effect of vemurafenib on pRb in A375 xenograft tumours; type: in vivo, mice; settings: Mus musculus, A-375, read-out: Inhibition of pRb
How it was run: (§1)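 A375 xenograft mice given single oral vemurafenib: 15 mg kg⁻¹ with blood and tumour at 1, 2, 6, 12, 24, 48 h; 7.5, 30 or 60 mg kg⁻¹ with sampling at 4, 8, 24 h; n=5 per time point. Tumour biomarkers expressed as percentage of vehicle control. Plasma PK fitted by one-compartment model with saturable absorption; indirect response model links concentration to pMEK, driving pERK; values from model fitting/simulation.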

[6] = system: phospho-(ser217/221)-mitogen-activated protein kinase kinase (pMEK); type: in vivo, mice; settings: after a 15 mg kg^−1 dose of vemurafenib
How it was run: as §1

[7] = system: Cyclin D1; assay: Biomarker model: effect of vemurafenib on Cyclin D1 in A375 xenograft tumours; type: in vivo, mice
How it was run: as §1

[8] = system: phospho-(thr202/tyr204)-ERK (pERK); assay: Biomarker model: effect of vemurafenib on pERK in A375 xenograft tumours; type: in vivo, mice
How it was run: as §1

[9] = system: A375 xenograft tumours; assay: Tumour growth inhibition and tumour model in A375 xenograft tumours; type: in vivo, mice; settings: continuous vemurafenib treatment; estimated
How it was run: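 A375 xenograft mice received vemurafenib 15 mg kg⁻¹ twice daily for 48 days to allow resistance. They then received abemaciclib 90 mg kg⁻¹ daily or continued vemurafenib for 28 days (n=8 per group), with vehicle controls (n=8). Tumour size was measured every 3–4 days for ∼13 weeks. Time to resistance was estimated by the tumour growth model with a modulator compartment.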

[10] = after a 15 mg kg^−1 dose of vemurafenib
[11] = continuous vemurafenib, at time to resistance (∼30 days), model

SMILES	Pharmacokinetics after coadministration [1]	IC50 [2] [ng/mL]	Inhibition of Total Rb [3] [%]	Progression-free survival (PFS) [4] [months]	inhibition at 15 mg/kg [5] [%]	Time of maximum inhibition of pMEK [6] [h]	inhibition at 15 mg/kg ([7]; Mus musculus, A-375, read-out: Inhibition of Cyclin D1) [%]	Time of maximum inhibition of Cyclin D1 [7, 10] [h]	Elevation of Cyclin D1 over baseline at resistance [7, 11]	Time of maximum inhibition of pERK [8, 10] [h]	Elevation of pERK over baseline at resistance [8, 11]	Time to resistance [9] [days]
CCN1CCN(Cc2ccc(Nc3ncc(F)c(-c4cc(F)c5nc(C)n(C(C)C)c5c4)n3)nc2)CC1 [abemaciclib]	neither vemurafenib nor abemaciclib exhibited altered pharmacokinetics after coadministration	4.99 (≈ 9.85 nM)	~40	–	–	–	–	–	–	–	–	–
CN(C)/N=N/c1[nH]cnc1C(N)=O [dacarbazine]	–	–	–	1.6	–	–	–	–	–	–	–	–
CCCS(=O)(=O)Nc1ccc(F)c(C(=O)c2c[nH]c3ncc(-c4ccc(Cl)cc4)cc23)c1F [vemurafenib]	neither vemurafenib nor abemaciclib exhibited altered pharmacokinetics after coadministration	–	–	5.3	50	2	33	10	nearly twofold	2	nearly twofold	~30
